Source: PubChem (The Scripps Research Institute Molecular Screening Center)
Hits are enriched below; roughly 4.6% of the tested compounds scored in any of these assays.
OX1R antag-1 = blocks the human orexin 1 receptor; O43613; OX1R-expressing cells, FRET antagonist read-out; inhibition, % at 6.6 µM; 330,000 tested, 1.8% active; AID 485270; in the data active = inhibition mostly above about 38%, no sharp cut-off; inactive = mostly below about 40%
CHO parental Ca = signal in parental CHO cells, OX1R antagonist counter-screen | 330,000 tested, 0.63% active | AID 463079 | parental CHO-K1, ATP-induced calcium, Fluo-8 fluorescence | inhibition, % at 5.6 µM;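 active = inhibition above that plate's mean sample inhibition plus 3 SD, cut at about 26% in these data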
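Measured by: calcium-sensitive Fluo-8 fluorescence / Test system: CHO parental line / Controls: ATP-challenged DMSO wells low, unchallenged DMSO wells high / Measure: % inhibition / Compound: single nominal dose of 5.6 µM per compound / Replicates: single well per compound, no replicates / Reagent: ATP as calcium-mobilizing challenge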
OX1R antag-2 = antagonists of human orexin 1 receptor; O43613; CHO/OX1R cells, Fluo-8 calcium fluorescence, orexin A; inhibition, % at 5 µM; 330,000 tested, 0.43% active; AID 434989;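 active = inhibition above its plate's threshold, mean inhibition of all tested compounds on the plate plus 3 SD, cut at about 37% in these data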
TAAR1 antagonist = antagonists of human TAAR1; 360,000 tested, 1.5% active; inhibition, % at 3 µM; Q96RJ0; CHO RD-HGA16 TAAR1, Fluo-8 calcium fluorescence, antagonist;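 active = inhibition above a per-plate cutoff, the mean inhibition of test compounds on that plate plus 3 SD, cut at about 49% in these data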
Target sequence (Q96RJ0 whole entry, looked up): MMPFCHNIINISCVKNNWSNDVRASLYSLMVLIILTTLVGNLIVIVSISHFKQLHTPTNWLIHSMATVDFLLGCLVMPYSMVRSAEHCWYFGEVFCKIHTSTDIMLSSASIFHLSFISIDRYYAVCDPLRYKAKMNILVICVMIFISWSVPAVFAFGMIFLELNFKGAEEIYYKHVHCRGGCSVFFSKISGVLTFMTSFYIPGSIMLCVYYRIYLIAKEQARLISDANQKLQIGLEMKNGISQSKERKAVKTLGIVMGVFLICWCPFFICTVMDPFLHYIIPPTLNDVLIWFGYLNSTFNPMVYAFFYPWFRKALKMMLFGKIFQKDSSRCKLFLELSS
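Test system – hTAAR1-expressing CHO RD-HGA16 cells, Gα16-coupled · Also added – β-PEA at EC80 concentration, post-compound challenge · Compound – 3 µM, single point · Incubation – dye loading 75 min at 37 °C, then 30 min room temperature · Measured by – Fluo-8 intracellular calcium dye fluorescence, real-time kinetic reads · Benchmarks – vehicle and agonist controls · Replicates – singlicate, one well per test compound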
TAAR1 ag = agonists of human TAAR1. activation, % at 3 µM. 360,000 tested, 0.99% active. CHO RD-HGA16 TAAR1, Fluo-8 calcium fluorescence; vehicle wells 0%, saturating PEA agonist 100%;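 active = activation above the mean activation of all test compounds in the run plus 3 SD, cut at about 38% in these data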
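Test system: RD-HGA16 (CHO) cells co-expressing Gα16 and hTAAR1 / Benchmarks: DMSO vehicle as 0%, PEA at EC100 as 100% / Repeats: no replicates (n 1) / Measure: % activation from peak over basal fluorescence ratio, DMSO-to-PEA scaled / Timing: 17-24 h plating, Fluo-8 75 min 37 °C, 30 min RT / Technique: kinetic Fluo-8 calcium fluorescence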
GPR7 antagonist = human neuropeptides B/W receptor 1 antagonism; 290,000 tested, 1.1% active; AID 1861; GPR7-expressing cells, fluorescence antagonist assay; inhibition, % at 4.4 µM; P48145; in the data active = inhibition above about 16%, passing the limit was not always enough;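 note: cells stimulated with the agonist NPW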
OX1R HTRF confirm = OX1R (human) antagonism, HTRF confirmed; shares compounds with OX1R antag-1; OX1R-expressing cells, HTRF antagonist assay; inhibition, % at 6.6 µM; 1,800 tested, 49% active; AID 492964; in the data active = inhibition above about 55%;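 note: CHO cells expressing OX1R stimulated with orexin A at about EC80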
CHO-K1 HTRF cnt = counter-screen: parental CHO-K1 HTRF response | shares compounds with OX1R antag-1 | parental CHO-K1 cells, HTRF counterscreen | inhibition, % at 6.6 µM | 1,800 tested, 48% active; in the data active = inhibition above about 17%
A number is an active result; n = inactive; x = no result shown.

SMILES | OX1R antag-1 | CHO parental Ca | OX1R antag-2 | TAAR1 antagonist | TAAR1 ag | GPR7 antagonist | OX1R HTRF confirm | CHO-K1 HTRF cnt
c1ccc(-c2nnc(-c3ccccc3)nn2)cc1 | n | n | n | n | n | n | x | x
O=C(Cc1ccc([N+](=O)[O-])cc1)N1CCN=C1SCc1ccccc1 | n | n | n | n | n | n | x | x
COc1cc(C(=O)N2CCCN(c3nc4cc(C)ccc4cc3C#N)CC2)cc(OC)c1OC | 80 | n | n | n | n | x | 86 | n
CCn1cc(CN(C)C(=O)/C=C/c2ccc([N+](=O)[O-])cc2)c(C)n1 | 92 | n | n | n | n | n | n | 35
O=C(Nc1ccc2nccnc2c1)c1cnccn1 | 132 | n | n | n | n | n | n | 70
O=C(CN1C(=O)S/C(=C/c2cccs2)C1=O)N1CCOCC1 | 86 | n | n | n | n | n | n | 29
C=CCC1(CC=C)CCCN1C(=O)c1cc(COc2cccc(OC)c2)on1 | n | n | n | n | n | n | x | x
CC(=O)Nc1ccc(S(=O)(=O)NCc2ccc(C(=O)N3CCOCC3)cc2)cc1 | n | n | n | n | n | n | x | x
CCOc1ccc(-c2c(C(=O)N/N=C(\C)c3ccccc3OC)nnn2-c2nonc2N)cc1 | n | n | n | n | n | n | x | x
COc1ccc(C(=O)C(CN2CCCC2)c2ccccc2)cc1 (configuration not stated) | n | n | n | n | n | n | x | x
Cc1c(NC(=O)C(C)OC(=O)c2ccc([N+](=O)[O-])s2)c(=O)n(-c2ccccc2)n1C (configuration not stated) | 118 | n | n | n | n | n | 71 | 81
O=C(c1ccc(F)cc1)c1ccc(OCC(=O)N2CCOCC2)cc1 | n | n | n | n | n | x | x | x
CC1CCc2nc(NC(=O)CSc3nc4ccccc4o3)sc2C1 (configuration not stated) | 89 | n | n | n | n | n | n | n
O=[N+]([O-])c1ccc(N2CCN(CCOCCO)CC2)c([N+](=O)[O-])c1 | 85.1 | n | n | n | n | n | n | 38.6
CCOc1ccccc1NC(=S)NNS(=O)(=O)c1c(C)cc(C)cc1C | 97 | n | n | n | n | n | n | n
CC(C)CC(=O)Nc1nnc(SCC(=O)NCc2ccco2)s1 | n | n | n | n | n | n | x | x
O=C(Nc1ccc2nc3ccccc3nc2c1)c1ccccc1 | 86.2 | n | n | n | n | n | 92.7 | n
COc1ccc2c(c1)O/C(=C\c1sccc1C)C2=O | 81 | n | n | n | n | n | n | n
Cn1c(=O)c2ncn(CC(=O)NCCOc3ccc(C(C)(C)C)cc3)c2n(C)c1=O | x | x | x | n | n | n | x | x
O=C(Nc1cc([N+](=O)[O-])ccc1O)c1cccc(C(=O)Nc2cc([N+](=O)[O-])ccc2O)c1 | n | n | n | n | n | n | x | x
